Source: ChEMBL document CHEMBL1152281, “2-Alkylamino- and alkoxy-substituted 2-amino-1,3,4-oxadiazoles-O-Alkyl benzohydroxamate esters replacements retain the desired inhibition and selectivity against MEK (MAP ERK kinase)” (Bioorg Med Chem Lett, 2008)
In brackets after ≈: the same amount, converted by molar mass. Values belong to the molecule of their own block, whether it stands above or below them. Activity calls are given as the source filed them. The rule behind the calls is not given here.

Tests used:
[1] = Metabolic stability in human liver microsomes assessed as half life
[2] = Solubility in sodium phosphate buffer at pH 6.5 by HPLC
Colon 26 [3] = assay: Antitumor activity against mouse Colon 26 cells implanted in mouse at 100 mg/kg, po administered BID on day 9 to day 15; type: functional
Colon 26 [4] = assay: Antitumor activity against mouse Colon 26 cells implanted in mouse assessed as 50% decrease in tumor mass at 100 mg/kg, po administered BID on day 9 to day 15; type: functional, organism-based; set-up: dose 100 mg/kg
Mus musculus [5] = assay: Toxicity in mouse Colon 26 cells implanted mouse assessed as body weight loss at 100 mg/kg, po administered BID on day 9 to day 15; type: organism-based; set-up: dose 100 mg/kg, route oral; details: in vivo
In short: (§1)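 Mice bearing subcutaneous Colon 26 tumours were gavaged daily or BID on days 9–15 (3 per group). Toxicity was taken as maximum treatment-related weight loss, expressed as percent of mean group weight at initial treatment, with the day of maximum loss recorded; a net weight gain is noted as "+". Vehicle was 5% EtOH + 5% Tween 80 in saline.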

Colon 26 [6] = assay: Antitumor activity against mouse Colon 26 cells implanted in mouse assessed as <62 mg decrease in tumor mass at 100 mg/kg, po administered BID on day 9 to day 15; type: functional, organism-based; set-up: dose 100 mg/kg
Mus musculus [7] = assay: Toxicity in mouse Colon 26 cells implanted mouse assessed as increase in body weight at 50 mg/kg, po administered BID on day 9 to day 15; type: organism-based; set-up: dose 50 mg/kg, route oral; details: in vivo; in short: as §1
Mus musculus [8] = assay: Toxicity in mouse Colon 26 cells implanted mouse assessed as body weight loss at 200 mg/kg, po administered on day 9 to day 15; type: organism-based; set-up: dose 200 mg/kg, route oral; details: in vivo; in short: as §1
Mus musculus [9] = assay: Toxicity in mouse Colon 26 cells implanted mouse assessed as body weight loss at 150 mg/kg, po administered BID on day 9 to day 15; type: organism-based; set-up: dose 150 mg/kg, route oral; details: in vivo; in short: as §1
Colon 26 [10] = assay: Antitumor activity against mouse Colon 26 cells implanted in mouse assessed as <62 mg decrease in tumor mass at 300 mg/kg, po administered on day 9 to day 15; type: functional, organism-based; set-up: dose 300 mg/kg
Colon 26 [11] = assay: Antitumor activity against mouse Colon 26 cells implanted in mouse at 300 mg/kg, po administered on day 9 to day 15; type: functional
Colon 26 [12] = assay: Antitumor activity against mouse Colon 26 cells implanted in mouse at 100 mg/kg, po administered on day 9 to day 15; type: functional
Colon 26 [13] = assay: Antitumor activity against mouse Colon 26 cells implanted in mouse assessed as 50% decrease in tumor mass at 50 mg/kg, po administered BID on day 9 to day 15; type: functional, organism-based; set-up: dose 50 mg/kg
Mus musculus [14] = assay: Toxicity in mouse Colon 26 cells implanted mouse assessed as body weight loss at 300 mg/kg, po administered on day 9 to day 15; type: organism-based; set-up: dose 300 mg/kg, route oral; details: in vivo; in short: as §1
Colon 26 [15] = assay: Antitumor activity against mouse Colon 26 cells implanted in mouse at 150 mg/kg, po administered BID on day 9 to day 15; type: functional
Colon 26 [16] = assay: Antitumor activity against mouse Colon 26 cells implanted in mouse assessed as <62 mg decrease in tumor mass at 150 mg/kg, po administered BID on day 9 to day 15; type: functional, organism-based; set-up: dose 150 mg/kg
Colon 26 [17] = assay: Antitumor activity against mouse Colon 26 cells implanted in mouse at 200 mg/kg, po administered on day 9 to day 15; type: functional
Mus musculus [18] = assay: Ex vivo inhibition of MEK in mouse Colon 26 cells implanted mouse assessed as suppression of ERK-phosphorylation at 100 mg/kg, po after 10 hrs by Western blot; type: functional, organism-based; set-up: dose 100 mg/kg
In short: (§2)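 Mice bearing subcutaneous colon 26 tumours received a single oral dose. At each time point tumours were excised, and p-ERK levels were measured by Western blot against vehicle-treated controls.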

Mus musculus [19] = assay: Toxicity in mouse Colon 26 cells implanted mouse assessed as increase in body weight at 100 mg/kg, po administered on day 9 to day 15; type: organism-based; set-up: dose 100 mg/kg, route oral; details: in vivo; in short: as §1
Colon 26 [20] = assay: Antitumor activity against mouse Colon 26 cells implanted in mouse at 50 mg/kg, po administered BID on day 9 to day 15; type: functional
Mus musculus [21] = assay: Toxicity in mouse Colon 26 cells implanted mouse assessed as increase in body weight at 100 mg/kg, po administered BID on day 9 to day 15; type: organism-based; set-up: dose 100 mg/kg, route oral; details: in vivo; in short: as §1
Colon 26 [22] = assay: Antitumor activity against mouse Colon 26 cells implanted in mouse assessed as <62 mg decrease in tumor mass at 50 mg/kg, po administered BID on day 9 to day 15; type: functional, organism-based; set-up: dose 50 mg/kg
Mus musculus [23] = assay: Ex vivo inhibition of MEK in mouse Colon 26 cells implanted mouse assessed as suppression of ERK-phosphorylation at 12.5 mg/kg, po after 10 hrs by Western blot; type: functional, organism-based; set-up: dose 12.5 mg/kg; in short: as §2
Colon 26 [24] = assay: Antitumor activity against mouse Colon 26 cells implanted in mouse assessed as <62 mg decrease in tumor mass at 100 mg/kg, po administered on day 9 to day 15; type: functional, organism-based; set-up: dose 100 mg/kg

SMILES: OCCCCNc1nnc(-c2ccc(F)c(F)c2Nc2ccc(I)cc2F)o1
half-life [1]: 40 min | solubility [2]: < 3 µg/mL

SMILES: COCCCNc1nnc(-c2ccc(F)c(F)c2Nc2ccc(I)cc2F)o1
half-life [1]: 35 min | solubility [2]: < 3 µg/mL

SMILES: CCN(CC)CCCNc1nnc(-c2ccc(F)c(F)c2Nc2ccc(I)cc2F)o1
half-life [1]: 40 min | solubility [2]: < 3 µg/mL

SMILES: Fc1cc(I)ccc1Nc1c(-c2nnc(NCCCN3CCOCC3)o2)ccc(F)c1F
half-life [1]: 40 min | solubility [2]: < 3 µg/mL

SMILES: O=C(NOCC1CC1)c1ccc(F)c(F)c1Nc1ccc(I)cc1Cl [CI-1040]
LCK (Colon 26 [3]): 0.1 | half-life [1]: 8 min | Activity (Colon 26 [4]): inactive | Activity (Mus musculus [5]): 4.8% | Activity (Colon 26 [6]): inactive

SMILES: OCCCCCNc1nnc(-c2ccc(F)c(F)c2Nc2ccc(I)cc2F)o1
half-life [1]: 40 min | solubility [2]: < 3 µg/mL

SMILES: CNCCNc1nnc(-c2ccc(F)c(F)c2Nc2ccc(I)cc2F)o1
Activity (Mus musculus [7]): Toxic | Activity (Mus musculus [8]): 0.1% | Activity (Mus musculus [9]): 4% | Activity (Colon 26 [10]): Active | LCK (Colon 26 [11]): 0.3 | LCK (Colon 26 [3]): 0.2 | LCK (Colon 26 [12]): 0 | Activity (Colon 26 [13]): inactive | Activity (Mus musculus [14]): 4.5% | LCK (Colon 26 [15]): 0.4 | half-life [1]: 40 min | Activity (Colon 26 [16]): Active | LCK (Colon 26 [17]): 0.3 | Activity (Mus musculus [18]): Active | Activity (Mus musculus [19]): Toxic | LCK (Colon 26 [20]): 0.1 | Activity (Mus musculus [21]): Toxic | solubility [2]: 6.7 µg/mL (≈ 13.7 µM) | Activity (Colon 26 [22]): inactive | Activity (Mus musculus [23]): Active | Activity (Colon 26 [24]): inactive | Activity (Colon 26 [6]): Active

SMILES: OCCCNc1nnc(-c2ccc(F)c(F)c2Nc2ccc(I)cc2F)o1
half-life [1]: 40 min | solubility [2]: < 3 µg/mL

Now from value to molecule:

half-life [1]: 40 min | solubility [2]: < 3 µg/mL
SMILES: NCCNc1nnc(-c2ccc(F)c(F)c2Nc2ccc(I)cc2F)o1

solubility [2]: < 3 µg/mL
SMILES: Nc1nnc(-c2ccc(F)c(F)c2Nc2ccc(I)cc2F)o1

half-life [1]: 40 min | solubility [2]: 5.4 µg/mL (≈ 11 µM)
SMILES: NCCCNc1nnc(-c2ccc(F)c(F)c2Nc2ccc(I)cc2F)o1

half-life [1]: 40 min | solubility [2]: < 3 µg/mL
SMILES: OCCNc1nnc(-c2ccc(F)c(F)c2Nc2ccc(I)cc2F)o1
